# Source: paper PMC8052301 (Biochemical and biophysical research communications, 2021)
# Ends that are not written are not given here. * marks the point of attachment. FITC = O=C1OC2(c3ccc(O)cc3Oc3cc(O)ccc32)c2ccc(NC(=S)*)cc21; Ahx = NCCCCCC(=O)O
# T1: HS-Bok (Mus musculus, UniProt O35425)
# T1 sequence (O35425 1-213): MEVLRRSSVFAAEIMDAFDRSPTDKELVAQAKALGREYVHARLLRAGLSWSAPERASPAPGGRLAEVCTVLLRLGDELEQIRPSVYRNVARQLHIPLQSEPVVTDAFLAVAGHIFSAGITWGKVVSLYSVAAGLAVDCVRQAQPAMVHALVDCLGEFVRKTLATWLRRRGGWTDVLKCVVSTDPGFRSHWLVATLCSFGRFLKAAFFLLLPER
# Key:
# IP3R1 = details: ref [3]; cited from earlier work
# HS-Bok = target: T1, HS-Bok; assay: Fluorescence polarization; assay type: binding; details: FP, PBS pH 7.4 / 0.1% BSA
# [1] = target: FITC-IP3R1^1904-1940 (mouse) (UniProt P11881); assay: fluorescence polarisation
# [2] = target: FITC-IP3R1^1898-1940 (mouse) (UniProt P11881); assay: fluorescence polarisation
# [3] = target: FITC-IP3R1^1898-1929 (mouse) (UniProt P11881); assay: fluorescence polarisation
# HEK-3KO cells = assay: Cellular fractionation into cytosol and crude membrane, immunoblot; assay type: cell-based; details: for localization on co-expression of IP3R1-HA^WT and 3F-Bok^WT: IP3R1-HA^WT and 3F-Bok^WT co-expressed; for localization, expressed alone: cytosol / membrane fractions
# Procedure, shortened: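 HEK-3KO cells are PEI-transfected (1-2 μg cDNA) with tagged mouse constructs, harvested in ice-cold homogenization buffer and sonicated. They are then spun at 20,000xg for 60 min at 4°C. The supernatant gives the cytosol fraction, and the pellet, resuspended in buffer, gives crude membranes. Fractions go through SDS-PAGE and ECL immunoblot, with transaldolase as the cytosol marker and Hrd1 as the membrane marker.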
# 3F-Bok^WT = assay: Anti-HA IP of IP3R1-HA constructs and co-IP of 3F-Bok^WT from HEK-3KO cells; assay type: cell-based, mouse; details: IP3R1-HA and 3F-Bok co-transfected, immunoblot
# Procedure, shortened: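 Cotransfection uses full-length C-terminally HA-tagged mouse IP3R1 and N-terminally 3xFlag-tagged mouse Bok, with 1-2 μg cDNA and PEI, in HEK-3KO cells seeded at 6-8x10^5/well and transfected ~24 h later. Rabbit anti-HA precipitates from lysates. Blots of precipitates and inputs are probed with mouse anti-HA and anti-Bok, with p97 as input loading control. Detection is by ECL after SDS-PAGE and nitrocellulose transfer.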
# 3F-Bok^ΔTM = assay: Anti-HA IP and co-IP of TM domain-lacking constructs from HEK-3KO cells; assay type: cell-based, mouse; details: immunoblot
# Procedure, shortened: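 HEK-3KO cells (6-8x10^5/well) are transfected ~24 h after seeding with 1-2 μg cDNA using PEI. Constructs are mouse IP3R1 with a C-terminal HA tag, truncated to aa 1-2264, and mouse Bok with an N-terminal 3xFlag tag, truncated to aa 1-187. Lysates are immunoprecipitated with rabbit anti-HA. Samples are heated (37°C 30 min or boiled 5 min), run on SDS-PAGE, blotted to nitrocellulose and detected by ECL. p97 is the input loading control.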
# HS-HA = assay: FP of FITC-conjugated peptide with negative control HS-HA; assay type: binding; details: PBS pH 7.4 / 0.1% BSA, FITC-IP3R1^1898-1940
# HS-IP3R1 = assay type: binding, mouse; details: PBS / 0.1% BSA, 16h at 4°C, anti-IP3R1^1884-1903 IP, immunoblot
# Procedure, shortened: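 His-SUMO-tagged mouse Bok and IP3R1 fragments, plus an HA-tag control, are expressed in E. coli BL21-CodonPlus(DE3)-RIPL. Cells are grown at 37°C to OD600 ~0.6, then induced with 1 mM IPTG for ~18 h at 16°C. Protein is purified on Ni-NTA in pH 7.4 phosphate buffer and eluted with 400 mM imidazole. Mixtures are immunoprecipitated with rabbit anti-IP3R1 (aa 1884-1903) and probed by immunoblot.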
molecule,measurement,setting,value
Bcl-2: Bcl-2 family protein reported to interact with IP3Rs,strength of interaction with IP3R1 relative to Bok,IP3R1,much less strongly than Bok
Bcl-xL: Bcl-2 family protein reported to interact with IP3Rs,strength of interaction with IP3R1 relative to Bok,IP3R1,much less strongly than Bok
"FITC-IP3R1^1907-1921: shorter peptide which encompasses just the ANCHOR2 ""peak"" shown in Figure 1C (ITEEVRDQLLEASAA; also: FITC-conjugated, position not given here)",binding to HS-Bok (in words),HS-Bok,does not bind to HS-Bok at all
HS-Bok (from UniProt O35425 1-213) (natural protein),Kd,[1],398 nM
same,Kd,[2],64 nM
same,Kd,[3],265 nM
IP3R1-HA^WT: mouse IP3R1 tagged at the C-terminus with an HA epitope,localization on co-expression of IP3R1-HA^WT and 3F-Bok^WT,HEK-3KO cells,the same localization is maintained
same,"localization, expressed alone",HEK-3KO cells,localize completely to membranes
same,co-IP of 3F-Bok^WT,3F-Bok^WT,allowed for efficient co-IP of 3F-Bok^WT
IP3R1-HA^Δ1909-1941: IP3R1-HA construct with the largest deletion,co-IP of 3F-Bok^WT,3F-Bok^WT,did not co-IP 3F-Bok^WT
"IP3R1-HA^Δ1916-1917: IP3R1-HA deletion mutant, Bok binding-deficient",co-IP of 3F-Bok^WT,3F-Bok^WT,failed to co-IP 3F-Bok^WT
IP3R1-HA^Δ1917: IP3R1-HA deletion mutant,co-IP of 3F-Bok^WT,3F-Bok^WT,failed to co-IP 3F-Bok^WT
IP3R1-HA^Δ1920-1921: IP3R1-HA deletion mutant,co-IP of 3F-Bok^WT,3F-Bok^WT,failed to co-IP 3F-Bok^WT
"IP3R1-HA^ΔTM, Δ1916-1917: lacks TM domains and the ability to bind Bok",localization upon co-transfection of 3F-Bok^WT,HEK-3KO cells,an effect not seen
IP3R1-HA^ΔTM: contains amino acids 1-2264 of IP3R1,localization upon co-transfection of 3F-Bok^WT,HEK-3KO cells,becomes more membrane-associated
same,"localization, expressed alone",HEK-3KO cells,predominantly cytosolic
same,co-IP of cytosolic 3F-Bok^ΔTM and IP3R1-HA^ΔTM,3F-Bok^ΔTM,strongly co-IP
{FITC-Ahx}-KKAKEPTTQITEEVRDQLLEASAATRKAFTTFRREADPDDHYQ (N-terminus assumed) [FITC-IP3R1^1898-1940],binding to HS-HA (in words),HS-HA,but not negative control HS-HA
same,binding to HS-Bok (in words),HS-Bok,bound with high affinity
"HS-Bok: bacterially expressed, His-sumo (HS) tagged mouse Bok (protein, UniProt O35425 1-213, looked up, His-SUMO tag) Bcl-2-related ovarian killer …: MEVLRRSSVFAAEIMDAFDRSPTDKELVAQAKALGREYVHARLLRAGLSWSAPERASPAPGGRLAEVCTVLLRLGDELEQIRPSVYRNVARQLHIPLQSEPVVTDAFLAVAGHIFSAGITWGKVVSLYSVAAGLAVDCVRQAQPAMVHALVDCLGEFVRKTLATWLRRRGGWTDVLKCVVSTDPGFRSHWLVATLCSFGRFLKAAFFLLLPER",co-IP with HS-IP3R1,HS-IP3R1,strong co-IP
"3F-Bok^WT: Bok from mouse tagged at the N-terminus with a 3xFlag epitope (protein, left off: 3xFlag, N-terminal, kept) MEVLRRSSVFAAEIMDAFDRSPTDKELVAQAKALGREYVHARLLRAGLSWSAPERASPAPGGRLAEVCTVLLRLGDELEQIRPSVYRNVARQLHIPLQSEPVVTDAFLAVAGHIFSAGITWGKVVSLYSVAAGLAVDCVRQAQPAMVHALVDCLGEFVRKTLATWLRRRGGWTDVLKCVVSTDPGFRSHWLVATLCSFGRFLKAAFFLLLPER",localization on co-expression of IP3R1-HA^WT and 3F-Bok^WT,HEK-3KO cells,"the same localization is maintained, with an increase in Bok expression level"
same,"localization, expressed alone",HEK-3KO cells,localize completely to membranes
"3F-Bok^ΔTM: contains amino acids 1-187 of Bok (protein, left off: 3xFlag, N-terminal, kept) MEVLRRSSVFAAEIMDAFDRSPTDKELVAQAKALGREYVHARLLRAGLSWSAPERASPAPGGRLAEVCTVLLRLGDELEQIRPSVYRNVARQLHIPLQSEPVVTDAFLAVAGHIFSAGITWGKVVSLYSVAAGLAVDCVRQAQPAMVHALVDCLGEFVRKTLATWLRRRGGWTDVLKCVVSTDPGFR","localization, expressed alone",HEK-3KO cells,predominantly cytosolic
